Key:
Cannabinoid receptor 1 = Cannabinoid receptor 1 (Rattus norvegicus, UniProt P20272); experiment: Displacement of [3H]CP55940 from rat brain CB1 receptor
Cannabinoid receptor 2 [1] = biological target: Cannabinoid receptor 2 (Homo sapiens, UniProt P34972); experiment: Displacement of [3H]CP55940 from human CB2 receptor expressed in HEK293 cells; format: cell-based
Cannabinoid receptor 2 [2] = biological target: Cannabinoid receptor 2 (Mus musculus, UniProt P47936); experiment: Displacement of [3H]CP55940 from mouse spleen CB2 receptor; format: tissue-based
Rattus norvegicus [3] = species: Rattus norvegicus; experiment: Antinociceptive activity in Sprague-Dawley rat assessed as reduction in heat-induced tail flick latency; format: functional; parameters: scale not given: the % may be the effect or the level left
How it was run: (§1)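 Female Sprague-Dawley rats (200–350 g, n=5-6/group), tested repeatedly with ≥3 days between sessions. Drug given s.c. (1.0 ml/kg) in 20% ethanol/20% alkamuls/60% saline diluted with saline; morphine in saline. Lamp set for 2–3 sec baseline, 6.0 sec cut-off; two baselines at 10 min intervals; latency read at 30, 60, 120, 180, 360 min. Expressed as %MPE.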

Rattus norvegicus [4] = experiment: Antinociceptive activity in Sprague-Dawley rat assessed as reduction in heat-induced tail flick latency at 0.1 mg/kg, sc after 120 mins; format: functional; parameters: scale not given: the % may be the effect or the level left; conditions: route subcutaneous; how it was run: as §1
Rattus norvegicus [5] = experiment: Antinociceptive activity in sc dosed Sprague-Dawley rat assessed as thermal-stimulus induced tail flick latency after 120 mins; format: functional; conditions: 2 h; how it was run: as §1

Sequence of Cannabinoid receptor 1 (P20272 whole entry): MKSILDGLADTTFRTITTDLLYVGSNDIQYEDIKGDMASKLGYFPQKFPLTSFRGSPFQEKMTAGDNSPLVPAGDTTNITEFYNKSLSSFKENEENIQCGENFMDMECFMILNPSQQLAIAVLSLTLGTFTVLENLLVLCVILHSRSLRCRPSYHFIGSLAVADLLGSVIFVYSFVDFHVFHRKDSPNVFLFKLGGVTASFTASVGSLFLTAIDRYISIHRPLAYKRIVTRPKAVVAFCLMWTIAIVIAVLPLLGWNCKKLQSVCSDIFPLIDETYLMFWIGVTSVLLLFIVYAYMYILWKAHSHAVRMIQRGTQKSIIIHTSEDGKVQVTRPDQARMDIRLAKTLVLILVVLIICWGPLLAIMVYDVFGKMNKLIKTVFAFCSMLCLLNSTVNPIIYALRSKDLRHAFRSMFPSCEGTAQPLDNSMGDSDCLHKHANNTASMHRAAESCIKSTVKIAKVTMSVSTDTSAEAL
Sequence of Cannabinoid receptor 2 (Mus musculus, UniProt P47936) (P47936 whole entry): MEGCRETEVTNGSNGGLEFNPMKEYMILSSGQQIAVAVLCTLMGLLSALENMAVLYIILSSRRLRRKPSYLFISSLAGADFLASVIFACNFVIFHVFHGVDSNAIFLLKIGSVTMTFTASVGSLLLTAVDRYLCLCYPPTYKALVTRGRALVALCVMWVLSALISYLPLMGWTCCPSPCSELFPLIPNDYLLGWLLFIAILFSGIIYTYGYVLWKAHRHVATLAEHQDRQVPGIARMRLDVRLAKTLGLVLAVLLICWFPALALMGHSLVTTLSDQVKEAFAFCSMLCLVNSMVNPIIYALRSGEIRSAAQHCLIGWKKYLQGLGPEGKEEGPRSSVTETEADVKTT
Sequence of Cannabinoid receptor 2 (Homo sapiens, UniProt P34972) (P34972 whole entry): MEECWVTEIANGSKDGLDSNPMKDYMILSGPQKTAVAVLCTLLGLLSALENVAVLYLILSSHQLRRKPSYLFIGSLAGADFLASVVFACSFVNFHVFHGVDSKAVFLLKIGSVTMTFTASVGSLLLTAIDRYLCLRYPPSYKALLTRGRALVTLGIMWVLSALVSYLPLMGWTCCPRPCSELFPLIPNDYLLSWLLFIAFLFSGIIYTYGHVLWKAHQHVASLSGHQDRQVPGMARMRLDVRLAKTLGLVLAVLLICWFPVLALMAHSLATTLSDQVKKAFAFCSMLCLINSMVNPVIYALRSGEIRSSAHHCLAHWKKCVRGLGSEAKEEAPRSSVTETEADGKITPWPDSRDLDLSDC

SMILES: CC1(C)Oc2cc(C3(CCCCCBr)CCC3)cc(O)c2[C@@H]2C[C@@H](O)CC[C@H]21
- Ki (Cannabinoid receptor 1): 1.5 nM

SMILES: CCCC/C=C\C1(c2cc(O)c3c(c2)OC(C)(C)[C@@H]2CCC(=O)C[C@@H]32)CCCC1
- Ki (Cannabinoid receptor 2 [1]): 7.02 nM
- Ki (Cannabinoid receptor 2 [2]): 5.25 nM
- Ki (Cannabinoid receptor 1): 1.23 nM

SMILES: CC1(C)Oc2cc(C3(CCCCCCBr)CCCC3)cc(O)c2[C@@H]2CC(=O)CC[C@H]21
- Ki (Cannabinoid receptor 2 [1]): 3.02 nM
- Ki (Cannabinoid receptor 2 [2]): 1.6 nM
- Ki (Cannabinoid receptor 1): 4.96 nM

SMILES: Cc1c(C(=O)NN2CCCCC2)nn(-c2ccc(Cl)cc2Cl)c1-c1ccc(Cl)cc1 [RIMONABANT]
- Activity (Rattus norvegicus [3]): 48%
- Activity (Rattus norvegicus [4]): 85.4%

SMILES: CC1(C)Oc2cc(C3(CCCCCBr)CCCC3)cc(O)c2[C@@H]2CC(=O)CC[C@H]21
- Ki (Cannabinoid receptor 2 [1]): 1.32 nM
- Ki (Cannabinoid receptor 2 [2]): 2.59 nM
- Ki (Cannabinoid receptor 1): 1.03 nM

SMILES: CCCCCCC1(c2cc(O)c3c(c2)OC(C)(C)[C@@H]2CCC(=O)C[C@@H]32)SCCS1
- Ki (Cannabinoid receptor 2 [1]): 32.6 nM
- Ki (Cannabinoid receptor 2 [2]): 42.3 nM
- Ki (Cannabinoid receptor 1): 6.57 nM

SMILES: CCCC/C=C\C1(c2cc(O)c3c(c2)OC(C)(C)[C@@H]2CCC(=O)C[C@@H]32)CCC1
- Ki (Cannabinoid receptor 2 [1]): 15.1 nM
- Ki (Cannabinoid receptor 2 [2]): 12 nM
- Ki (Cannabinoid receptor 1): 1.13 nM

SMILES: CCCCCc1cc(O)c2c(c1)OC(C)(C)[C@@H]1CCC(=O)C[C@@H]21
- Ki (Cannabinoid receptor 2 [2]): 265 nM
- Ki (Cannabinoid receptor 1): 333 nM

SMILES: CCCCCCC1(c2cc(O)c3c(c2)OC(C)(C)[C@@H]2CCC(=O)C[C@@H]32)CCC1
- Ki (Cannabinoid receptor 2 [1]): 11.9 nM
- Ki (Cannabinoid receptor 2 [2]): 13.7 nM
- Ki (Cannabinoid receptor 1): 0.84 nM

SMILES: CC1(C)Oc2cc(C3(CCCCCBr)CCC3)cc(O)c2[C@@H]2CC(=O)CC[C@H]21
- Ki (Cannabinoid receptor 2 [1]): 5.88 nM
- Ki (Cannabinoid receptor 2 [2]): 7.56 nM
- Ki (Cannabinoid receptor 1): 2.33 nM

SMILES: CC1(C)Oc2cc(C3(CCCCC#N)CCCC3)cc(O)c2[C@@H]2CC(=O)CC[C@H]21
- Ki (Cannabinoid receptor 2 [2]): 2.78 nM
- Ki (Cannabinoid receptor 1): 3.14 nM

SMILES: CC1(C)Oc2cc(C3(CCCCCBr)CCC3)cc(O)c2[C@@H]2C[C@H](O)CC[C@H]21
- Ki (Cannabinoid receptor 1): 1.37 nM

SMILES: CC1(C)Oc2cc(C3(CCCCBr)CCCC3)cc(O)c2[C@@H]2CC(=O)CC[C@H]21
- Ki (Cannabinoid receptor 2 [2]): 13.9 nM
- Ki (Cannabinoid receptor 1): 13.1 nM

SMILES: CCCCCCC(C)(C)c1cc(O)c2c(c1)OC(C)(C)[C@@H]1CCC(=O)C[C@@H]21 [NABILONE]
- Ki (Cannabinoid receptor 2 [2]): 1.8 nM
- Ki (Cannabinoid receptor 1): 2.2 nM

SMILES: CCCCCCC1(c2cc(O)c3c(c2)OC(C)(C)[C@@H]2CCC(=O)C[C@@H]32)CCCC1
- Ki (Cannabinoid receptor 2 [1]): 3.34 nM
- Ki (Cannabinoid receptor 2 [2]): 0.97 nM
- Ki (Cannabinoid receptor 1): 1.76 nM

SMILES: CCCCCCC1(c2cc(O)c3c(c2)OC(C)(C)[C@@H]2CC[C@@H](O)C[C@@H]32)CCC1
- Ki (Cannabinoid receptor 2 [1]): 5.13 nM
- ED50 (Rattus norvegicus [5]): 0.026 mg/kg
- Ki (Cannabinoid receptor 2 [2]): 4.21 nM
- Ki (Cannabinoid receptor 1): 0.16 nM

Reference: ChEMBL document CHEMBL1255228 (J Med Chem, 2010)
